GSK3B inh = human GSK3beta kinase inhibitors, primary screen, biochemical, cell-free homogeneous, HTS; Glycogen synthase kinase-3 beta (Homo sapiens), P49841; GST-GSK3beta kinase, ADP-Glo luminescence, 60 min; stronger effect = lower value; activity score (negative = inhibition), % at 10 µM; 300,000 tested, 0.038% active; AID 2097, 2009;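 active = more than half of replicate wells score below -50%, meaning over 50% inhibition versus plate controls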;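 also: 0% = median DMSO wells and -100% = median GW8510 positive control wells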
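test system = GST-tagged human GSK3beta kinase, cell-free | reagent = 25 µM ATP with peptide substrate | dosing = one dose of 10 µM per compound | schedule = 60 min reaction, RT | detection = luminescent ADP-Glo measurement of ADP formed | control set = DMSO neutral wells and GW8510 at 20 µM as positive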
DSG3 Ab inh = inhibitors of pemphigus antibody binding to DSG3, primary screen, biochemical, bead-based, flow cytometry, scFv-GFP | Desmoglein-3 (Homo sapiens), P32926 | DSG3-coupled beads, scFv-anti-DSG3-GFP binding; stronger effect = lower value | binding (percent of control), % at 10 µM | 310,000 tested, 0.48% active | AID 588358, 2011;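 active = binding more than 3 SD below its plate's average and above zero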;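 also: hits lower antibody fragment binding to DSG3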
MT1-MMP act inh = blockers of MT1-MMP proenzyme processing, primary screen, HT1080 RFP-PRO-GFP cells, GFP/RFP fluorescence. Matrix metalloproteinase-14 (Homo sapiens), P50281. GFP/RFP ratio fluorescence, overnight; percent of plate control window, DMSO zero. GFP/RFP ratio change, % at 20 µM. 360,000 tested, 0.061% active;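 active = GFP/RFP ratio change of at least 30% with cell ATP level not reduced by more than half and red fluorescence within 50% of control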
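Read-out: GFP/RFP fluorescence ratio; Test system: RFP-PRO-GFP reporter HT1080 cells; Compound dosing: single-point 20 µM compound, 1% DMSO; Times: overnight compound exposure at 37 °C.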
STK33 inh = inhibitors of purified STK33 kinase, primary screen, biochemical, ADP-Glo luminescence, homogeneous, cell-free; Serine/threonine-protein kinase 33 (Homo sapiens), Q9BYT3; MBP phosphorylation; inhibition, % at 10 µM; 320,000 tested, 0.073% active; AID 2661, 2010;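 active = inhibition at or above 25%, using the most active replicate where run in duplicate; inactive = inhibition below 25%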
GSK3 alpha inh = blockers of GSK3A enzyme activity – biochemical, luminescence, cell-free homogeneous, HTS, primary screen; Glycogen synthase kinase-3 alpha (Homo sapiens), P49840; GSK-3 alpha kinase, ADP-Glo luminescence, 60 min; inhibition, % at 10 µM; 320,000 tested, 0.1% active; AID 2650, 2010;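 active = more than half of replicates show inhibition above 20%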;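 also: GST-tagged GSK-3 alpha with peptide substrate and 25 µM ATP; 0% = DMSO neutral wells and 100% = GW8510 positive control wells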
Target sequence (P49840 whole entry, looked up): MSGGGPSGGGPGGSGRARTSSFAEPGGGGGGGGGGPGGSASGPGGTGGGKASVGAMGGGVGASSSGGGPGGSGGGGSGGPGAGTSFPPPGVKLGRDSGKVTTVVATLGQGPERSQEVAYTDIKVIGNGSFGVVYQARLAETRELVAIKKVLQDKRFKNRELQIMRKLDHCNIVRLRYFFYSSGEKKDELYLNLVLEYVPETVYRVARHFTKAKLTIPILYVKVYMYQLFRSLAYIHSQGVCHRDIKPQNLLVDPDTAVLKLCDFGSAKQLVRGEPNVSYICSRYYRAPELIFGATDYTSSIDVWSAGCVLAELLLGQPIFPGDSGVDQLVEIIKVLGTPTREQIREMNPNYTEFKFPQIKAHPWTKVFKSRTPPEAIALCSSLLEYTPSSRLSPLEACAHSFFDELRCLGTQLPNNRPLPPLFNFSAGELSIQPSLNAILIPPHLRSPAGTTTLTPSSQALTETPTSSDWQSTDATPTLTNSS
MT1-MMP act val = MT1-MMP activation inhibitors, hit retest, confirmation, single concentration, fluorescence, HT1080 RFP-PRO-GFP cells; 200 tested, 10% active; shares compounds with MT1-MMP act inh; GFP and RFP fluorescence ratio, overnight; AID 652235, 2013; inhibition, % at 20 µM;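 active = inhibition of at least 50% in the primary cell screen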
Active calls of the source: *. Most compounds without a hit are left out; they make up all but 0.63% or so of the library.

Results for COC(=O)[C@@]12C[C@@H](CC(=O)NCc3ccc(OC)c(OC)c3)C(=O)N(Cc3ccc4c(c3)OCO4)C1=CCC(C)(C)C2 ?
MT1-MMP act inh: 6.9

Results for O=C(NCCc1cccnc1)c1cc(COc2ccc(F)cc2Cl)on1 ?
GSK3B inh: -0.9; MT1-MMP act inh: -6.5; STK33 inh: 0.7; GSK3 alpha inh: 1.8

Results for CC(=O)Nc1cccc(Oc2ncnc3scc(-c4ccccc4)c23)c1 ?
GSK3B inh: -0.5; DSG3 Ab inh: 94.4; MT1-MMP act inh: -0.1; STK33 inh: 0.0; GSK3 alpha inh: -0.9

How did CCCn1nc(NC(=O)C(C)(C)C)c2cc3cc(OC)ccc3nc21 do in these assays?
GSK3B inh: -41.8; DSG3 Ab inh: 103.0; MT1-MMP act inh: -1.2; STK33 inh: 1.0; GSK3 alpha inh: 65.5*

What do the screens show for `O=S(=O)(O)c1cc(Cl)cc(N=Nc2ccc(O)cc2O)c1O`?
DSG3 Ab inh: 99.1; MT1-MMP act inh: 62.0*; MT1-MMP act val: 45.8

How did COc1ccc(NC(=O)C2CCCN2S(=O)(=O)c2ccc3c(c2)C(C)(C)C(=O)N3C)cc1 (stereo unspecified) do in these assays?
MT1-MMP act inh: 3.4

What do the screens show for `C/C(=C/c1oc2ccc(O)cc2c1[N+](=O)[O-])N(C)C`?
GSK3B inh: -2.9; MT1-MMP act inh: 42.8*; STK33 inh: 0.4; GSK3 alpha inh: -0.7; MT1-MMP act val: 32.4

What do the screens show for `CN(c1cccc(F)c1)c1cc2c(c3c1ccn3C)C1CCC2O1` (stereo unspecified)?
MT1-MMP act inh: -0.1

What do the screens show for `CC(/C=C/c1ccc2c(c1)OCO2)=N\NC(=O)c1cccc([N+](=O)[O-])c1`?
GSK3B inh: 0.3; DSG3 Ab inh: 84.1*; MT1-MMP act inh: 17.5; STK33 inh: -0.9; GSK3 alpha inh: 2.7

What do the screens show for `CC(=O)Oc1ccc2oc(/C=C/N(C)C)c([N+](=O)[O-])c2c1`?
GSK3B inh: -1.1; MT1-MMP act inh: 44.9*; STK33 inh: -0.1; GSK3 alpha inh: 2.3; MT1-MMP act val: 36.5

What do the screens show for `COc1ccc(CNC(=O)CC[C@H]2O[C@@H](n3cnc4c(NC(=O)c5ccccc5)ncnc43)[C@H](O)[C@@H]2O)cc1`?
MT1-MMP act inh: 1.6

Results for COc1ccc(NC(=O)CN(C)C(=O)c2cc3c(s2)CCC3)cc1 ?
GSK3B inh: 1.1; DSG3 Ab inh: 93.2*; MT1-MMP act inh: 5.3; STK33 inh: 1.1; GSK3 alpha inh: -2.2

Results for N#Cc1c(-c2ccccc2Cl)c2c([nH]c1=O)-c1ccccc1OC2 ?
GSK3B inh: -9.6; DSG3 Ab inh: 96.3; MT1-MMP act inh: 2.2; STK33 inh: 2.6; GSK3 alpha inh: 55.4*

How did COc1ccccc1N=Nc1nc(-c2ccccc2)c(-c2ccccc2)[nH]1 do in these assays?
GSK3B inh: 1.2; DSG3 Ab inh: 93.8; MT1-MMP act inh: 30.7*; STK33 inh: 3.2; GSK3 alpha inh: -4.6; MT1-MMP act val: 31.0

Results for CCOc1cc(/C=N/NC(=O)c2ccc(-c3csc(Nc4ccc(C)cc4)n3)cc2)ccc1OCC(=O)O ?
MT1-MMP act inh: 4.6

Results for COc1ccc(-c2oc3ncnc(NCCCN(C)C)c3c2-c2ccc(OC)cc2)cc1 ?
GSK3B inh: -4.2; DSG3 Ab inh: 105.7; MT1-MMP act inh: -12.2; STK33 inh: 38.0*; GSK3 alpha inh: 5.4

How did CC(C)(C)NC(=O)Cc1ccc(S(=O)(=O)N2CCCC2)s1 do in these assays?
GSK3B inh: 3.9; DSG3 Ab inh: 75.2*; MT1-MMP act inh: 12.9; STK33 inh: -2.0; GSK3 alpha inh: 0.8

Results for CCN(C(=O)CN1C(=O)NC2(CCCC2)C1=O)c1nc2c(C)cccc2s1 ?
DSG3 Ab inh: 99.8; MT1-MMP act inh: 2.1

Results for COc1cccc2c1OC[C@@H](CO)[C@H]2N(C)C(=O)Nc1ccc(Cl)cc1Cl ?
GSK3B inh: -6.3; DSG3 Ab inh: 99.4; MT1-MMP act inh: 31.5*; STK33 inh: -0.4; GSK3 alpha inh: -3.4; MT1-MMP act val: 13.0

Results for Cc1ccc(N2C(=O)/C(=C/c3cccnc3)SC2=S)cc1 ?
GSK3B inh: 3.7; DSG3 Ab inh: 88.1*; MT1-MMP act inh: -2.0; STK33 inh: -2.4; GSK3 alpha inh: 0.2

Results for COc1ccc(N(CC(=O)Nc2ccc(OC)c(Cl)c2)S(=O)(=O)c2c(C)noc2C)cc1 ?
GSK3B inh: 1.8; DSG3 Ab inh: 102.1; MT1-MMP act inh: -3.8; STK33 inh: -2.3; GSK3 alpha inh: -0.8

How did CC(C)[C@H](CO)Nc1nc(Nc2ccc(Cl)c(C(=O)O)c2)c2ncn(C(C)C)c2n1 do in these assays?
GSK3B inh: -4.6; DSG3 Ab inh: 101.8; MT1-MMP act inh: -0.9; STK33 inh: 14.4; GSK3 alpha inh: 1.7

How did Cc1ccc(C(=O)NNc2c3ccccc3nc3ccccc23)cc1 do in these assays?
GSK3B inh: 2.0; DSG3 Ab inh: 97.8; MT1-MMP act inh: 36.8*; STK33 inh: 0.5; GSK3 alpha inh: -0.2; MT1-MMP act val: 39.2

What do the screens show for `Nc1ccc(N2CCN(C(=O)c3ccco3)CC2)cc1`?
GSK3B inh: -1.2; DSG3 Ab inh: 102.8; MT1-MMP act inh: 43.2*; STK33 inh: 0.2; GSK3 alpha inh: -3.6; MT1-MMP act val: 1.5

Results for CCCCCCCCN1C(=O)[C@H](CC(=O)N2CCN(C(=O)c3ccco3)CC2)C[C@@]2(C(=O)OC)CCCCC=C12 ?
MT1-MMP act inh: 1.8

What do the screens show for `Nc1ccc(N2CCN(C(=O)c3cccs3)CC2)cc1`?
GSK3B inh: -2.3; DSG3 Ab inh: 82.0; MT1-MMP act inh: 33.1*; STK33 inh: 0.6; GSK3 alpha inh: -0.9; MT1-MMP act val: 1.2

Results for C[C@H]1[C@@H](Cc2cc(Cl)cc(Cl)c2)N(c2ccccc2)c2ccccc2CN1Cc1ccccc1 ?
MT1-MMP act inh: -7.2

Results for N#Cc1cccc(C2CC(OCCF)=CC(=O)O2)c1 (stereo unspecified) ?
MT1-MMP act inh: -0.8

Results for COCCn1c(=NC(=O)CCS(=O)(=O)c2ccccc2)sc2cc(C(=O)OC)ccc21 ?
GSK3B inh: 3.8; DSG3 Ab inh: -9.8*; MT1-MMP act inh: 1.9; STK33 inh: -0.4; GSK3 alpha inh: 0.5

Results for COc1ccc2nc(NC(=O)CSc3nnnn3C3CCCCC3)sc2c1 ?
GSK3B inh: -0.6; DSG3 Ab inh: 102.6; MT1-MMP act inh: -6.7; STK33 inh: -0.8; GSK3 alpha inh: 3.3
